Results on 18 compounds are retold here after ChEMBL document CHEMBL1147841, “Synthesis and biological study of 2-amino-4-aryl-5-chloropyrimidine analogues as inhibitors of VEGFR-2 and cyclin dependent kinase 1 (CDK1)” (Bioorg Med Chem Lett, 2007).

Data set [1] addresses Cyclin-dependent kinase 1 (Homo sapiens, UniProt P06493). Description: Inhibition of CDK1.
Data set [2] deals with HeLa. Description: Antiproliferative activity against human HeLa cells. The class given is functional, cell-based.
Data set [3] has as its target Vascular endothelial growth factor receptor 2 (Homo sapiens, UniProt P35968). Description: Inhibition of VEGFR2.
The test system of data set [4] is A-375. The data set can be described thus: Antiproliferative activity against human A375 cells. Type of data set: functional, cell-based.
Data set [5] has as its system HCT-116. Description: Antiproliferative activity against human HCT116 cells. The class given is functional, cell-based.
Data set [6] is described as follows: Cmax in Sprague-Dawley rat at 2 mg/kg, iv. Type of data set: ADME, organism-based. On the set-up: dose 2 mg/kg, route intravenous. To be noted: in vivo. The method in brief:
(§1)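 Male Sprague-Dawley rats were given single doses orally at 10 mg/kg in 0.5% Methocel and intravenously at 2 mg/kg in 10% Solutol. Plasma concentrations were followed to derive AUC (µM h), Cmax (µM), half-life (h), clearance (mL/min/kg), steady-state volume of distribution (L/kg) and oral bioavailability (%).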

The nature of data set [7]: AUC in Sprague-Dawley rat at 10 mg/kg, po. The class given is ADME, organism-based. Further details: dose 10 mg/kg, route oral. To be noted: plasma. A digest of the protocol: as §1
Data set [8] is described as follows: Half life in Sprague-Dawley rat at 2 mg/kg, iv. To be noted: in vivo. Further details: dose 2 mg/kg, route intravenous. The class given is ADME, organism-based. The method in brief:
as §1

Data set [9] can be described thus: AUC in Sprague-Dawley rat at 2 mg/kg, iv. The class given is ADME, organism-based. Further details: dose 2 mg/kg, route intravenous. To be noted: plasma. A digest of the protocol:
as §1

The nature of data set [10]: Volume of distribution at steady state in Sprague-Dawley rat. Type of data set: ADME, organism-based. To be noted: in vivo, read-out: Vss. The method in brief:
as §1

Data set [11] is described as follows: Half life in Sprague-Dawley rat at 10 mg/kg, po. The class given is ADME, organism-based. On the set-up: dose 10 mg/kg, route oral. To be noted: in vivo. The method in brief:
as §1

Data set [12] in a line: Cmax in Sprague-Dawley rat at 10 mg/kg, po. The class given is ADME, organism-based. Further details: dose 10 mg/kg, route oral. To be noted: in vivo. The method in brief:
as §1

The nature of data set [13]: Bioavailability in Sprague-Dawley rat at 10 mg/kg, po. Type of data set: ADME, organism-based. To be noted: in vivo. The method in brief:
as §1

The nature of data set [14]: Clearance in Sprague-Dawley rat. Type of data set: ADME, organism-based. To be noted: in vivo. The method in brief: as §1

Sequence of Vascular endothelial growth factor receptor 2 (P35968 whole entry): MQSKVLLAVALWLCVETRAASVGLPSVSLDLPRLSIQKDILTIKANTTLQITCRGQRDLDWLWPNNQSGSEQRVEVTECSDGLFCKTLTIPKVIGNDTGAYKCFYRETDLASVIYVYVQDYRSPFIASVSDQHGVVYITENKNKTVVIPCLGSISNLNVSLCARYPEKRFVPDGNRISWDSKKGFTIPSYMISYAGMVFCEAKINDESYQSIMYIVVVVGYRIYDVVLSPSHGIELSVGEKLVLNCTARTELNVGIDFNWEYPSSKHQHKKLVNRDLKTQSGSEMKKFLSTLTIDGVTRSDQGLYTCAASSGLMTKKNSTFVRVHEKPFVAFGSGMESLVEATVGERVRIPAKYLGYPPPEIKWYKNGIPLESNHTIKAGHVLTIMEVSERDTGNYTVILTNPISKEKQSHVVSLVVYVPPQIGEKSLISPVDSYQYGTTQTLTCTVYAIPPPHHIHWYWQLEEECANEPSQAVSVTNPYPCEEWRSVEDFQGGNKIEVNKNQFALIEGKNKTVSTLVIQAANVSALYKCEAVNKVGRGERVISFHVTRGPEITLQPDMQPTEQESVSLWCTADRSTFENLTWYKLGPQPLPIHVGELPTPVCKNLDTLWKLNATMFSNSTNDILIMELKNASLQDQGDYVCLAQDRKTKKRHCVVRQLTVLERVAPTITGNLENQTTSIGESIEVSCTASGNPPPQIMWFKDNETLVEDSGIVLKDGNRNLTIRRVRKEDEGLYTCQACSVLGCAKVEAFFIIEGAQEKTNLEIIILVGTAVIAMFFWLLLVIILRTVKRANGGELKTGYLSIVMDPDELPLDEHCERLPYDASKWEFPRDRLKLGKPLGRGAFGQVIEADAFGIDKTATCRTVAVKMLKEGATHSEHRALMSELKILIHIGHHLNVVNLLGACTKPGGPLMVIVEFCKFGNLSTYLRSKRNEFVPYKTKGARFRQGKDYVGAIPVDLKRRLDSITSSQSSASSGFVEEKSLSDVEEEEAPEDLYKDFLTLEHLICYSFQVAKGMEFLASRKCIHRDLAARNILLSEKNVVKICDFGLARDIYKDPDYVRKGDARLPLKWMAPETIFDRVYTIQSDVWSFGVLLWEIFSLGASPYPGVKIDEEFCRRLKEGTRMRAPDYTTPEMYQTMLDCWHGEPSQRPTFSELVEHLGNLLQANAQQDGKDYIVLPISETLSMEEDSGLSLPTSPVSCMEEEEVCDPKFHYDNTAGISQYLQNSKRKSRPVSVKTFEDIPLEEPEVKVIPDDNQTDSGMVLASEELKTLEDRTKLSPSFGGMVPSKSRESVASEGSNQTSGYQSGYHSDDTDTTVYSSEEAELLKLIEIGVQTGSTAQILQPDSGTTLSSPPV
Sequence of Cyclin-dependent kinase 1 (P06493 whole entry): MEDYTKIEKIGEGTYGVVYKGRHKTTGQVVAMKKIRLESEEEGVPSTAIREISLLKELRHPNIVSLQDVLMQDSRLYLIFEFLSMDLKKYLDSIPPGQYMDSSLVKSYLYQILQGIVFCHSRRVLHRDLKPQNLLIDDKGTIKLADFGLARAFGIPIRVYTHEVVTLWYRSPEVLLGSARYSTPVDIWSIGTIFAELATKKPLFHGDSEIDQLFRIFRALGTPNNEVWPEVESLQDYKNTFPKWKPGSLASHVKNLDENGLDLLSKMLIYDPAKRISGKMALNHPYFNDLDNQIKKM

In general, IC50 refers to the midpoint of a concentration-inhibition curve. High values mean a need for much substance, low ones inhibition by little substance. As to `CN(C)CCc1ccc(Nc2ncc(Cl)c(-c3cccs3)n2)cc1`, the IC50 in data set [1] came to 0.461 µM; in data set [2], 1.24 µM; in [3] it was 0.159 µM; in [4], 0.016 µM; in data set [5] it was 0.228 µM.
Turning to `CN(C)CCc1ccc(Nc2ncc(Cl)c(-c3c[nH]c4ccccc34)n2)cc1`, the IC50 in data set [1] came out at 0.048 µM; in data set [2], 0.075 µM; in data set [3] it was 0.007 µM; in [4], 0.05 µM; in [5] it was 0.084 µM.
Turning to `CC(C)(N)c1ccc(-c2nc(Nc3ccc(CCN4CCCC4)cc3)ncc2Cl)cc1`, the IC50 was found to be 0.808 µM in [1]; 0.339 µM in data set [2]; 0.026 µM in data set [3]; 0.247 µM in [4]; 0.359 µM in data set [5].
Turning to `CN1CCN(CCc2ccc(Nc3ncc(Cl)c(-c4ccc(C(C)(C)N)cc4)n3)cc2)CC1`, the IC50 in [1] is 1.61 µM; in [2], 0.811 µM; in data set [3], 0.076 µM; in data set [4], 0.868 µM; in data set [5], 1.3 µM.
The corresponding values for `CN1CCN(CCc2ccc(Nc3ncc(Cl)c(-c4c[nH]c5ccccc45)n3)cc2)CC1` are 0.18 µM, 3.33 µM, 0.007 µM, 3.93 µM and 3.05 µM.
The term Cmax denotes the maximum level reached in the sampled fluid or tissue. As a reminder, the AUC is concentration integrated over time. Low readings indicate low exposure, high ones high exposure. As usually defined, the half-life is how long it takes for the measured level to halve. By bioavailability is commonly meant dose-corrected exposure relative to a reference, in per cent. Lower therefore signals little systemic uptake. In general, clearance refers to the volume of plasma or blood freed of the substance per unit of time. The low end stands for inefficient removal, the high end for efficient removal. As for `CCN1CCN(CCc2ccc(Nc3ncc(Cl)c(-c4ccc5cc[nH]c5c4)n3)cc2)CC1`, the IC50 in data set [1] worked out at 1.24 µM; in [2], 2.08 µM; in [3], 0.037 µM; in data set [4] it was 2.57 µM; in data set [5], 2.45 µM. For the same compound, the Cmax in data set [6] worked out at 0.96 µM; in [12] it was 0.59 µM. Moreover, the AUC stood at 6.12 µM·h in [7] and 3.06 µM·h in data set [9]. For the same compound, the half-life in data set [8] is 5.8 h; in data set [11], 4.6 h. Further, in data set [10], the Vd came to 10.1 L/kg. The compound further came in with a bioavailability in data set [13] of 40%. For the same compound, in [14], the clearance stood at 1.5 L/h/kg.
Turning to `CN(C)CCc1ccc(Nc2ncc(Cl)c(-c3ccc4cc[nH]c4c3)n2)cc1`, the IC50 in [1] was found to be 1.77 µM; in data set [2] it was 0.472 µM; in data set [3], 0.015 µM; in [4] it was 0.336 µM; in data set [5], 0.446 µM.
As for `CC(C)(N)c1ccc(-c2nc(Nc3ccc(CCO)cc3)ncc2Cl)cc1`, the IC50 in data set [1] is 0.687 µM; in [2] it was 2.92 µM; in data set [3], 0.069 µM; in [4] it was 1.37 µM; in data set [5], 1.6 µM. Moreover, the highest concentration (Cmax) in [6] worked out at 1.43 µM; in [12], 1.11 µM. In addition, the AUC worked out at 7.65 µM·h in data set [7] and 2.77 µM·h in data set [9]. In addition, the figures for the half-life in data set [8] and in data set [11] were 4.9 h and 4.5 h, respectively. For the same compound, the Vd in data set [10] worked out at 10.7 L/kg. The bioavailability in data set [13] was determined as 55%. The clearance in [14] stood at 2.04 L/h/kg.
As for `CNCCc1ccc(Nc2ncc(Cl)c(-c3ccc(C(C)(C)N)cc3)n2)cc1`, the IC50 was 1.06 µM in data set [1]; 0.542 µM in [2]; 0.033 µM in [3]; 0.175 µM in data set [4]; 0.885 µM in data set [5].
Turning to `CC(C)(N)c1ccc(-c2nc(Nc3ccc(CCN4CCOCC4)cc3)ncc2Cl)cc1`, the half-inhibitory concentration (IC50) in [1] turned out to be 2.77 µM; in [2] it was 3.01 µM; in data set [3], 0.148 µM; in data set [4] it was 3.17 µM; in [5] it was 3.22 µM.
Turning to `Clc1cnc(Nc2ccc(CCN3CCCC3)cc2)nc1-c1ccc2cc[nH]c2c1`, the IC50 in data set [1] was found to be 1.54 µM; in data set [2], 0.973 µM; in data set [3], 0.016 µM; in [4] it was 1.97 µM; in data set [5], 1.68 µM. In addition, the Cmax was 0.67 µM in data set [6] and 0.72 µM in [12]. Also, the AUC in data set [7] is 5.74 µM·h; in data set [9] it was 1.63 µM·h. Further, the half-life in data set [8] was 3.9 h; in data set [11], 2.6 h. The Vd in [10] was found to be 16.3 L/kg. Moreover, the bioavailability in data set [13] is 70%. The compound also had a clearance in data set [14] of 3.06 L/h/kg.
Turning to `Cc1nc(C)c(-c2nc(Nc3ccc(CCN(C)C)cc3)ncc2Cl)s1`, the IC50 came out at 0.439 µM in data set [1]; 0.431 µM in [2]; 0.797 µM in [3]; 0.399 µM in [4]; 0.391 µM in data set [5].
With `CN(C)CCc1ccc(Nc2ncc(Cl)c(-c3cccc4[nH]ccc34)n2)cc1`, the 50% inhibitory concentration (IC50) in [1] is 0.54 µM; in [2] it was 0.292 µM; in [3] it was 0.216 µM; in data set [4], 0.21 µM; in data set [5] it was 0.084 µM.
In the case of `CN(C)CCc1ccc(Nc2ncc(Cl)c(-c3n[nH]c4ccccc34)n2)cc1`, the IC50 in [1] is 0.781 µM; in data set [2] it was 3.06 µM; in [3], 0.314 µM; in data set [4], 3.97 µM; in data set [5], 3.76 µM.
Consider `CN(C)CCc1ccc(Nc2ncc(Cl)c(-c3ccc4[nH]ccc4c3)n2)cc1`, for which the IC50 in data set [1] was determined as 0.847 µM; in data set [2], 0.596 µM; in data set [3] it was 0.103 µM; in data set [4], 0.03 µM; in [5] it was 0.321 µM.
In the same order, the values of `CC(C)(N)c1ccc(-c2nc(Nc3cccc(Br)c3)ncc2Cl)cc1` are 1.04 µM, 3.35 µM, 0.348 µM, 2.61 µM and 3.69 µM.
In the same order, the values of `CN(C)CCc1ccc(Nc2ncc(Cl)c(-c3ccc(C(C)(C)N)cc3)n2)cc1` are 1.14 µM, 0.5 µM, 0.019 µM, 0.163 µM and 1.68 µM.
The corresponding values for `CN(C)CCc1ccc(Nc2ncc(Cl)c(-c3cccc4cc[nH]c34)n2)cc1` are 0.334 µM, 1.29 µM, 0.455 µM, 0.774 µM and 0.47 µM.
